This note sets out measurements from ChEMBL document CHEMBL4732048, “Amphiphilic desmuramyl peptides for the rational design of new vaccine adjuvants: Synthesis, in vitro modulation of inflammatory response and molecular docking studies” (2021).

Active and inactive are the calls of the source. The calls are words filed in the database; no cut-off is given here.

Experiment [1] concerns THP-1. Description: Immunostimulatory activity in human THP-1 cells assessed as increase in ICAM-1 expression level at 20 uM incubated for 21 hrs by flow cytometry analysis. Type of experiment: functional, cell-based. The essentials: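 THP-1 monocytes in RPMI-1640 with 10% heat-inactivated FBS and 1% antibiotic/antimycotic, 5% CO2, 37 °C. 0.5×10^6 cells/well pre-cultured 24 h, then exposed to 20 µM peptide for 21 h. Cells centrifuged, PBS-washed, resuspended in PBS/0.1% BSA, stained with PE anti-CD54 antibody; flow cytometry read-out of ICAM-1.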
In general terms: Flow cytometry measures light scatter and fluorescence of single cells or particles in a stream.

For experiment [2], the system named is THP-1. Description: Immunostimulatory activity in human THP-1 macrophage assessed as increase in TNF-alpha production at 15 uM incubated for 24 hrs by ELISA. Type of experiment: functional. The essentials: (§1)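 THP-1 monocytes (0.5×10^6) differentiated 48 h with PMA 20 ng/mL, PBS-washed, held 3 h in serum-free medium, then stimulated 24 h with peptide at 1, 15 or 30 µM. TNF-α in culture supernatants (stored −80 °C) measured by ELISA at 450 nm with 540 nm correction against a 2nd-order polynomial standard curve; mean of two experiments ± SEM; one-way ANOVA.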
A general note: ELISA stands for enzyme-linked immunosorbent assay.

Experiment [3] deals with THP-1. The experiment is described as follows: Immunostimulatory activity in human THP-1 macrophage assessed as increase in TNF-alpha production at 30 uM incubated for 24 hrs by ELISA. The experiment is classed as functional, cell-based. The essentials:
as §1

Experiment [4] has as its system THP-1. Description: Immunostimulatory activity in human THP-1 cells assessed as increase in LPS-induced ICAM-1 expression at 20 uM preincubated for 1 hr followed by LPS stimulation for 20 hrs by flow cytometry analysis. The experiment is classed as functional, cell-based. The settings on record: time 21.0 hrs. The essentials: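 Undifferentiated THP-1 monocytes (0.5×10^6/well, pre-cultured 24 h) pretreated 1 h with peptide (range 0.1–32 µM), then LPS 0.1 µg/mL added for 20 h. Cells pelleted, PBS-washed, resuspended in PBS with 0.1% BSA; ICAM-1 measured by flow cytometry.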

The test system of experiment [5] is THP-1. Description: Immunostimulatory activity in human THP-1 macrophage assessed as increase in LPS-induced ICAM-1 expression by measuring mean fluorescence intensity at 20 uM preincubated for 1 hr followed by LPS stimulation for 20 hrs by flow cytometry analysis (reference value: 602.95). Type of experiment: functional. The settings on record: time 21 hrs.

As for `CCCCCCNC(=O)CC[C@@H](NC(=O)[C@H](C)NC(=O)COc1cccc(NCCO)c1)C(N)=O`, the outcome in the experiment on THP-1 [1] and in the experiment with THP-1 [3] was inactive. For the same compound, the Activity in the experiment on THP-1 [2] was determined as 3226 pg/mL. In addition, the outcome in the experiment on THP-1 [4] was Active.

For the compound `CCCCCCNC(=O)CC[C@@H](NC(=O)[C@H](C)NC(=O)COc1cccc(N(CCCO)CCCO)c1)C(N)=O`, the outcome with THP-1 [1] and in the experiment with THP-1 [3] was inactive. Besides, in the experiment on THP-1 [2], the Activity was determined as 3306 pg/mL. Further, in the experiment with THP-1 [4], the outcome was Active.

Consider `CCCCCCNC(=O)CC[C@@H](NC(=O)[C@H](C)NC(=O)COc1cccc(NCCCO)c1)C(N)=O`, for which the result with THP-1 [1] and in the experiment on THP-1 [3] was inactive. Moreover, the Activity in the experiment with THP-1 [2] worked out at 3622 pg/mL. Further, in the experiment with THP-1 [4], the outcome was Active.

Turning to `CCCCOC(=O)[C@@H](CCC(N)=O)NC(=O)[C@H](C)NC(=O)[C@@H](C)O[C@H]1[C@H](O)[C@@H](CO)O[C@H](O)[C@@H]1NC(C)=O`, in the experiment with THP-1 [1], the result was inactive. In addition, in the experiment with THP-1 [2], the Activity was found to be 2694 pg/mL. Moreover, the Flu intensity in the experiment on THP-1 [5] came out at 1436.05.

For the compound `CCCCCCNC(=O)CC[C@@H](NC(=O)[C@H](C)NC(=O)COc1cccc(N(CCO)C(C)=O)c1)C(N)=O`, the outcome in the experiment on THP-1 [1] and with THP-1 [3] was inactive. For the same compound, the Activity with THP-1 [2] was found to be 3342 pg/mL. Also, in the experiment on THP-1 [4], the outcome was Active.

Take `CCCCCCNC(=O)CC[C@@H](NC(=O)[C@H](C)NC(=O)COc1cccc(N(CCO)C(=O)CCC)c1)C(N)=O`: the result in the experiment with THP-1 [1] and in the experiment with THP-1 [3] was inactive. Besides, the Activity in the experiment on THP-1 [2] came to 2806 pg/mL. Further, in the experiment with THP-1 [4], the result was Active.

As for `CCCCCCNC(=O)CC[C@@H](NC(=O)[C@H](C)NC(=O)COc1cccc(N(CCCO)C(C)=O)c1)C(N)=O`, the result in the experiment on THP-1 [1] and with THP-1 [3] was inactive. The Activity in the experiment on THP-1 [2] worked out at 2902 pg/mL. In the experiment on THP-1 [4], the outcome was Active.

Take `CCCCCCNC(=O)CC[C@@H](NC(=O)[C@H](C)NC(=O)COc1cccc(N(CCO)CCO)c1)C(N)=O`: the outcome with THP-1 [1] and in the experiment with THP-1 [3] was inactive. In the experiment with THP-1 [2], the Activity was 3111 pg/mL. Besides, in the experiment with THP-1 [4], the outcome was Active.

Consider `CCCCCCNC(=O)CC[C@@H](NC(=O)[C@H](C)NC(=O)COc1cccc(N(CCCO)C(=O)CCC)c1)C(N)=O`, for which the outcome in the experiment on THP-1 [1] and with THP-1 [3] was inactive. For the same compound, the Activity with THP-1 [2] was 3105 pg/mL. In the experiment on THP-1 [4], the result was Active. For the same compound, the Flu intensity with THP-1 [5] is on record as 905.38.
